# Only some compounds are listed: those with a hit (about 3.5% of all), similar ones and a draw of the others.
# MrgX1 ag = activates human MrgX1 receptor signaling | Q96LB2 | MrgX1-HEK293 cells, Fluo-4 calcium fluorescence, agonist mode; stronger effect = higher value | B-score at 10 µM | hit rate 0.44% among 310,000 | AID 588627;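 active means calcium response B-score plate-corrected fluorescence ratio at least 3 library SD, with starting fluorescence B-score inside 5 SD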
# Target sequence (Q96LB2 whole entry, looked up): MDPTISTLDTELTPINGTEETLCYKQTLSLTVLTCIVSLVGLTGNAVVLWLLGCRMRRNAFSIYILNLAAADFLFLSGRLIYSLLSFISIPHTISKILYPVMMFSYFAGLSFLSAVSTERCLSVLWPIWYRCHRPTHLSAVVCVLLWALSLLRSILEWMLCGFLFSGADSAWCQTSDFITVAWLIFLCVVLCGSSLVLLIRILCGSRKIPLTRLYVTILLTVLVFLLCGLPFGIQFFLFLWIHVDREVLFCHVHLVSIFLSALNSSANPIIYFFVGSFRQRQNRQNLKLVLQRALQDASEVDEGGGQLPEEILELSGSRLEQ
#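 Material: HEK293 cells stably expressing human MrgX1 receptor | Quantity: 15,000 cells per well | Times: Cells plated overnight, dye loaded 0.5 h 37 °C, 0.5 h room temperature | Measured by: Kinetic Fluo-4 NW fluorescence of intracellular calcium | Control set: Positive and negative controls per plate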
# RGS4 act = RGS4 potentiation or activation. HEK293 M3R/inducible RGS4, carbachol calcium flux Fluo4; stronger effect = lower value. B-score at 10 µM. hit rate 0.92% among 310,000. AID 463111;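 active means B-score of the integrated calcium signal more than 4 SD below the library mean, with starting fluorescence not abnormally high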;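 further: negative B-score means reduced calcium response which marks RGS4 activation or potentiation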
#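 Assay system: HEK293 FlpIn-TREx cells, stable M3R, doxycycline-inducible RGS4 / Probe or stimulus: carbachol, ECmax concentration / Times: overnight RGS4 induction, 30 min dye load 37 °C, 20 min compound RT / Signal: kinetic calcium fluorescence imaging with Fluo4-AM dye, 2 µM / Measure: Agonist-evoked peak-minus-minimum fluorescence over baseline, integrated ratio, B score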
# RGS4 inh = human RGS4 inhibition; P49798; HEK293 M3R/RGS4 inducible, Fluo-4 calcium flux; stronger effect = higher value; triggered by carbachol at its EC20; B-score at 10 µM; hit rate 0.45% among 310,000; AID 463165;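 active means B-score, a plate-corrected calcium signal, over three deviations above library mean, with baseline fluorescence within five deviations of library mean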;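 further: RGS4 expression induced by doxycycline in cells with stable M3 receptor; B-score is computed from the integrated fluorescence ratio over baseline after carbachol; higher B-score means a larger calcium signal and so more RGS4 inhibition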
# MrgX1 PAM = human MrgX1 positive allosteric modulation, primary screen | Q96LB2 | MrgX1-HEK293, Fluo-4 calcium flux, FDSS; stronger effect = higher value | B-score at 10 µM | hit rate 0.63% among 310,000;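 active means plate-corrected calcium response at least 3 library SD above typical, normal starting fluorescence, not activating the receptor alone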;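 further: compound read alongside a low EC10 to EC30 dose of BAM8-22 agonist; peak minus trough fluorescence over baseline measured at the second addition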
# MrgX1 antag = human MrgX1 receptor antagonism, primary screen; Q96LB2; MRGX1-HEK293 calcium flux, Fluo-4, BAM8-22 antagonism; stronger effect = lower value; B-score at 10 µM; hit rate 1.3% among 310,000; AID 588676;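 active means calcium-response B-score plate-corrected more than 3 library SD below zero, starting fluorescence within 5 deviations, no agonist response on first addition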;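 further: peak minus trough fluorescence over baseline after final BAM8-22 challenge near maximal dose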
# RGS4 activ val = confirmation of RGS4 activators; inhibition, % at 10 µM; shares compounds with RGS4 act; HEK293 M3R/RGS4 inducible, carbachol calcium flux Fluo4; hit rate 89% among 1,100; AID 602282;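 active means inhibition above 3 SD of the buffer control wells, cut at about 41% in these data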;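 further: signal is the integrated peak-minus-minimum Fluo4 fluorescence over baseline ratio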
# M3R Ca counter = activity in cells without induced RGS4 expression; shares compounds with RGS4 act; HEK293 M3R non-induced RGS4, Fluo4 calcium flux; after carbachol challenge at its EC90; inhibition, % at 10 µM; hit rate 82% among 1,100; AID 602283;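 active means inhibition exceeding 3 SD of buffer-only control wells, cut at about 26% in these data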;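 further: percent drop in integrated peak-minus-baseline over baseline Fluo4 ratio after carbachol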
# * marks the source's active call; other numbers are inactive results; i = inactive; · = no result shown.
SMILES,MrgX1 ag,RGS4 act,RGS4 inh,MrgX1 PAM,MrgX1 antag,RGS4 activ val,M3R Ca counter
CCCCc1n[nH]c(=S)n1Cc1ccc(C)cc1,i,-8.3*,i,i,i,72*,29*
O=C(C1CCC(=O)N(C2CCCC2)C1)N1CCN(Cc2cccc(F)c2)CC1 (stereo not drawn),i,i,i,i,i,·,·
CCOC(=O)C(=CNc1ccc(NC2=NCC(C)(C)S2)cc1)C(=O)OCC,i,-11*,i,i,i,79*,84*
COc1cccc(CNC(=O)CSc2nc(=O)n(Cc3ccncc3)c3c2CCC3)c1,i,i,i,i,i,·,·
COc1ccc(/C=N/NC(=O)c2cc(C(C)(C)C)[nH]n2)cc1COc1ccc(F)cc1F,i,-12*,i,i,i,74*,27*
Cc1c(NC(=O)Nc2cc(Cl)ccc2Cl)c(=O)n(-c2ccccc2)n1C,i,i,i,i,i,·,·
O=C1C2CSCN2C(=O)CN1CCCN1CCN(C(c2ccccc2)c2ccccc2)CC1 (stereo not drawn),i,-8*,i,i,i,84*,34*
O=c1c2cc(Cl)cc(Cl)c2nc2n1CCC2,i,i,i,i,i,·,·
COc1ccc(C)cc1NC(=O)CNC(C)C(=O)Nc1ccc(C(C)=O)cc1 (stereo not drawn),i,i,i,i,i,·,·
CN(C)c1ccc(C(CNC(=O)Cc2cccc3ccccc23)N(C)C)cc1 (stereo not drawn),i,i,i,i,i,·,·
CCN1C=C(Cc2ccc(F)cc2)C2=C(C1)C(c1ccc(F)cc1)C(C#N)=C(N)O2 (stereo not drawn),i,i,i,i,i,·,·
Cc1nc2ccc([N+](=O)[O-])cc2c(=O)n1Cc1ccccc1Br,i,i,i,i,i,·,·
CC(=O)/C(=N/Nc1ccccc1[N+](=O)[O-])N1CCCc2ccccc21,i,-11*,i,i,i,93*,89*
CCCc1cc(-c2n[nH]c(=S)n2CC(C)C)cs1,i,i,i,i,i,·,·
CCOc1ccc(-n2c(SCC(=O)N3CCC(C(=O)O)CC3)nc3ccccc3c2=O)cc1,i,i,i,i,i,·,·
CC(C)NC(=O)COC(=O)Cn1[nH]c(=O)c2ccccc2c1=O,i,i,i,i,i,·,·
O=C(NNC(=O)c1cc(Cl)ccc1O)c1cccc(S(=O)(=O)N2CCOCC2)c1,i,i,i,i,-4.8*,·,·
CCCCS/C(=C(/C#N)C(N)=O)c1cc2c([nH]1)CCCC2,i,-8.2*,i,i,i,94*,92*
c1ccc(OCc2ccc(CCCN3CCOCC3)cc2)cc1,i,-8.1*,i,i,i,58*,84*
Cc1sc2cc3c(c(C(=O)c4ccccc4)[n+]2c1C)-c1cccc2cccc-3c12,i,-14*,i,i,i,92*,91*
Cc1ccc(OCc2cc(C(=O)N3CCc4sccc4C3)no2)cc1C,i,-7.7*,i,i,i,81*,44*
O=C(NC1CC1)C1=C[C@@H](c2c[nH]c3ccccc23)C[C@@H](OCCCCO)O1,i,i,i,i,i,·,·
O=[N+]([O-])c1ccccc1N(CC1CO1)S(=O)(=O)c1ccccc1 (stereo not drawn),i,i,i,i,i,·,·
S=c1[nH]nc(-c2ccc(Cl)cc2)n1Cc1ccccc1,i,-8.9*,i,i,i,81*,36*
COc1ccc(CSCCNC(=S)Nc2ccccc2)cc1Cl,i,i,i,i,i,·,·
C[C@H](NC(=O)c1nc[nH]c1C(=O)N[C@@H](CCCCNC(=O)OC(C)(C)C)C(=O)OC(C)(C)C)C(=O)OCc1ccccc1,i,i,i,i,i,·,·
COC(=O)CSc1nnc(C)c(=O)[nH]1,i,i,i,i,i,·,·
CCN(CC)CCC(O)(c1ccccc1)C1CCCCC1 (stereo not drawn),i,-9.3*,i,i,i,92*,92*
Cc1cc(C(=O)COc2ccccc2[N+](=O)[O-])c(C)n1C1CC1,i,i,i,i,i,·,·

# From PubChem
